From ChEMBL document CHEMBL1143645, “Structure-activity relationship study of novel necroptosis inhibitors” (Bioorg Med Chem Lett, 2005)
pEC50: −log10 of the molar value.

How the values were obtained:
Jurkat = experiment: Effective concentration required for inhibition of necroptosis in FADD deficient Jurkat T cells treated with TNF-alpha; assay type: functional, cell-based; conditions: Homo sapiens
How it was run: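 FADD-deficient human Jurkat T cells given human TNFα 10 ng/mL plus rising concentrations of inhibitor for 24 h. Viability read by luminescent ATP-based assay and corrected for nonspecific toxicity. EC50 from nonlinear regression of sigmoid variable-slope dose–response curves, log inhibitor concentration versus viability.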

[1] = Area under curve concentration in male mouse after 8 hours of intravenous administration; assay type: ADME; parameters: time < 8 hr, route intravenous; conditions: in vivo
How it was run: (§1)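 CD-1 mice of each sex given a single intravenous dose of 1 mg/kg. Vehicle was 10% propylene glycol in normal saline, dosing solution 0.16 mg/mL. Plasma pharmacokinetics followed over 8 h to give AUC, Cmax, half-life, Vss and clearance.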

[2] = Area under curve concentration in female mouse after 8 hours of intravenous administration; assay type: ADME; parameters: time < 8 hr, route intravenous; conditions: in vivo; how it was run: as §1
[3] = Maximum concentration in male mouse upon intravenous administration; assay type: ADME, organism-based; parameters: route intravenous; conditions: in vivo; how it was run: as §1
[4] = Maximum concentration in female mouse upon intravenous administration; assay type: ADME, organism-based; parameters: route intravenous; conditions: in vivo; how it was run: as §1
[5] = Brain concentration in male mouse after 30 min intravenous administration; assay type: ADME
How it was run: (§2)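 Male CD-1 mice dosed intravenously at 1 mg/kg in 10% propylene glycol/normal saline (0.16 mg/mL). Brain and plasma concentrations measured at set post-injection times, and brain-to-plasma ratio calculated.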

[6] = Plasma concentration in male mouse after 30 min intravenous administration; assay type: ADME; how it was run: as §2
[7] = Plasma concentration in male mouse after 180 min intravenous administration; assay type: ADME; how it was run: as §2
[8] = Ratio between concentration in brain to that of plasma was determined n male mouse after 30 min intravenous administration; assay type: ADME; how it was run: as §2
[9] = Clearance value in male mouse upon intravenous administration; assay type: ADME, organism-based; conditions: in vivo, read-out: CLs; how it was run: as §1
[10] = Clearance value in female mouse upon intravenous administration; assay type: ADME, organism-based; conditions: in vivo, read-out: CLs; how it was run: as §1
[11] = Volume of distribution at steady state was determined in male mouse upon intravenous administration; assay type: ADME, organism-based; conditions: in vivo; how it was run: as §1

| Compound | pEC50 (Jurkat) | also measured |
| --- | --- | --- |
| CN1C(=O)NC(Cc2c[nH]c3c(OCc4ccccc4)cccc23)C1=O (stereo unspecified) | < 5.00 | – |
| Cc1[nH]c2ccccc2c1CC1NC(=O)N(C)C1=O (stereo unspecified) | < 5.00 | – |
| CN1C(=O)N[C@@H](Cc2c[nH]c3c(Cl)cccc23)C1=O | 6.64 | – |
| O=C1NC(Cc2c[nH]c3c(Cl)cccc23)CO1 (stereo unspecified) | < 5.00 | – |
| CN1C(=O)C(Cc2cn(C)c3ccccc23)NC1=S (stereo unspecified) | < 5.00 | – |
| CN1C(=O)NC(Cc2cn(C)c3c(Cl)cccc23)C1=O (stereo unspecified) | 5.42 | – |
| CN1C(=O)C(Cc2c[nH]c3c(Cl)cccc23)N(C)C1=O (stereo unspecified) | < 5.00 | – |
| CN1C(=O)C(Cc2cn(C)c3c(Cl)cccc23)NC1=S (stereo unspecified) | < 5.00 | – |
| CN1C(=O)OC(Cc2c[nH]c3c(Cl)cccc23)C1=O (stereo unspecified) | 6.42 | – |
| CN1C(=O)NC(Cc2c[nH]c3c(Cl)cccc23)C1=O (stereo unspecified) | 6.68 | AUC at 8 h [1]: 274 ng·h/mL; AUC at 8 h [2]: 165 ng·h/mL; Cmax [3]: 873 ng/mL; Cmax [4]: 573 ng/mL; concentration at 0.5 h [5]: 740 nM; concentration at 0.5 h [6]: 310 nM; concentration at 3 h [7]: 3 nM; Kp at 0.5 h [8]: 2.4; clearance [9]: 61 mL/min/kg; clearance [10]: 100 mL/min/kg; Vss [11]: 2.5 L/kg; Vd ([11]; male, read-out: Vss): 2.5 L/kg |
| CCCCOc1cccc2c(CC3NC(=O)N(C)C3=O)c[nH]c12 (stereo unspecified) | 6.57 | – |
| CN1C(=O)NC(Cc2c[nH]c3cc(Cl)ccc23)C1=O (stereo unspecified) | 5.24 | – |
| Cc1cccc2c(CC3NC(=O)N(C)C3=O)c[nH]c12 (stereo unspecified) | 6.48 | – |
| CN1C(=O)NC(Cc2c[nH]c3ccccc23)C1=O (stereo unspecified) | 5.89 | – |
| CCCCN1C(=O)NC(Cc2c[nH]c3c(Cl)cccc23)C1=O (stereo unspecified) | 6.07 | – |
| CC(C)N1C(=O)NC(Cc2c[nH]c3c(Cl)cccc23)C1=O (stereo unspecified) | < 5.00 | – |
| CN1C(=O)NC(Cc2csc3ccccc23)C1=O (stereo unspecified) | 5.25 | – |

| Compound | pEC50 (Jurkat) | also measured |
| --- | --- | --- |
| CN1C(=O)C(Cc2csc3ccccc23)NC1=S (stereo unspecified) | 5.32 | – |
| CN1C(=O)C(Cc2c[nH]c3ccccc23)NC1=S (stereo unspecified) [NECROSTATIN] | 6.31 | – |
| CN1C(=O)NC(Cc2c[nH]c3c(Cl)cc(Cl)cc23)C1=O (stereo unspecified) | < 5.00 | – |
| CN1C(=O)NC(Cc2c[nH]c3c(F)cccc23)C1=O (stereo unspecified) | 6.23 | – |
| CN1C(=O)N[C@H](Cc2c[nH]c3c(Cl)cccc23)C1=O | 7.30 | – |
| CN1C(=O)C(Cc2c[nH]c3c(Cl)cccc23)NC1=S (stereo unspecified) | 6.74 | – |
| COc1cccc2c(CC3NC(=O)N(C)C3=O)c[nH]c12 (stereo unspecified) | 6.15 | – |
| COc1cccc2c(CC3NC(=S)N(C)C3=O)c[nH]c12 (stereo unspecified) | 6.20 | – |
| COc1ccc2[nH]cc(CC3NC(=O)N(C)C3=O)c2c1 (stereo unspecified) | < 5.00 | – |
| CCN1C(=O)N[C@@H](Cc2c[nH]c3c(Cl)cccc23)C1=O | 6.74 | – |
| O=C1NC(=O)C(Cc2c[nH]c3ccccc23)N1 (stereo unspecified) | < 5.00 | – |
| CN1C(=O)NC(Cc2c[nH]c3cccc(Cl)c23)C1=O (stereo unspecified) | 5.04 | – |
| CN1C(=O)C(Cc2c[nH]c3c(F)cccc23)NC1=S (stereo unspecified) | 6.59 | – |
| O=C1NC(=S)NC1Cc1c[nH]c2ccccc12 (stereo unspecified) | < 5.00 | – |
| CN1C(=O)C(Cc2c[nH]c3cc(Cl)ccc23)NC1=S (stereo unspecified) | < 5.00 | – |
| CN1C(=O)C(Cc2c[nH]c3c(Br)cccc23)NC1=S (stereo unspecified) | 6.80 | – |
| CN1CC(Cc2c[nH]c3c(Cl)cccc23)NC1=O (stereo unspecified) | < 5.00 | – |
